The structures appear in SMILES notation.

The term IC50 denotes the concentration that gives 50% inhibition.

The test system of assay [1] is Hepatitis C virus. The experiment in a line: Inhibition of HCV 1b BK NS5B delta21 RNA polymerase expressed in Escherichia coli. Also on record: species or system Hepatitis C virus subtype 1b.
Assay [2] concerns Hepatitis C virus. The experiment in a line: Antiviral activity in Huh7 cells containing HCV 1b BB7 replicon. The assay is classed as functional, organism-based, Hepacivirus hominis. Particulars: genotype 1b, Huh-7. The procedure, abridged:
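Huh7 cells carrying the genotype 1b BB7 replicon were exposed to increasing compound concentrations for 3 days in DMEM with 2% FCS and no G418. HCV, ribosomal and GAPDH mRNA levels were measured by quantitative TaqMan RT-PCR. Values are averages of at least three determinations.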

The nature of assay [3]: Cytotoxicity against Huh7 cells by MTS assay. The assay is classed as cell-based. As to conditions: Homo sapiens, Huh-7.
Assay [4] can be described thus: Inhibition of HIV reverse transcriptase. Also on record: species or system Human immunodeficiency virus. The procedure, abridged:
(§1)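 The enzyme was incubated with compound in buffer containing four dNTPs spiked with [α-33P]TTP, with dNTPs and templates at their respective Km levels. Templates were poly(dA)-oligo(dT)12 for HIV RT, activated calf thymus DNA for CT pol α and human pol α/β, and singly primed M13 DNA for human pol γ. Reactions ran 1-2 h at 37 °C, and filtered product was counted. Values are averages of at least three determinations.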

Assay [5] can be described thus: Inhibition of human DNA polymerase beta. The procedure, abridged: as §1
The nature of assay [6]: Inhibition of RNA polymerase 2. Details: species or system Homo sapiens.
The nature of assay [7]: Inhibition of human DNA polymerase alpha. The method in brief:
as §1

Assay [8] is described as follows: Inhibition of human DNA polymerase gamma. The method in brief:
as §1

Assay [9] in a line: Inhibition of calf thymus DNA polymerase alpha. Details: species or system Bos taurus. The procedure, abridged: as §1

Consider `O=C(COc1ccc(Cl)cc1)Nc1cccc(C(=O)O)c1`, for which the IC50 in the assay on Hepatitis C virus [1] is more than 33000 nM.

On to `CC(=O)c1cc(F)c(C)cc1NCC(=O)Nc1ccccc1C(=O)O`, for which inhibition with Hepatitis C virus [1] was half-maximal at 7470 nM (IC50).

In the assay with Hepatitis C virus [1], `N#Cc1ccc(OCC(=O)Nc2ccccc2C(=O)O)cc1` yielded an IC50 of 5100 nM.

For the molecule `O=C(COc1cc(F)c(F)cc1F)Nc1ccccc1C(=O)O`, the IC50 in the assay on Hepatitis C virus [2] is more than 11 µM; with Hepatitis C virus [1] it was 1270 nM; in assay [3], more than 115 µM.

`COC(=O)c1ccccc1NC(=O)COc1ccc(Cl)cc1` showed an IC50 with Hepatitis C virus [1] of more than 31000 nM.

As to `Cc1cc(OCC(=O)Nc2ccccc2C(=O)O)c(Br)cc1Cl`, the IC50 was more than 11 µM in the assay on Hepatitis C virus [2], 110 nM in the assay with Hepatitis C virus [1] and more than 115 µM in [3].

Regarding `O=C(CNc1ccc(Cl)c(Cl)c1)Nc1ccccc1C(=O)O`, the figures for the IC50 (with Hepatitis C virus [2]; in the assay on Hepatitis C virus [1]; in assay [3]) were 13 µM, 200 nM and 47 µM, respectively.

`O=C(COc1ccc(Cl)cc1Cl)Nc1ccccc1C(=O)O`: the IC50 in the assay with Hepatitis C virus [2] was more than 11 µM; in the assay with Hepatitis C virus [1], 450 nM; in assay [3], more than 115 µM.

Consider `CC(=O)c1cc(F)c(Cl)cc1NCC(=O)Nc1ccccc1C(=O)O`, for which the half-inhibitory concentration (IC50) was 2 µM with Hepatitis C virus [2]; more than 137 µM in [3]; more than 137 µM in [4]; more than 137 µM in [5]; more than 137 µM in [6]; more than 137 µM in assay [7]. Moreover, the IC50 is more than 27 µM in [8] and more than 137 µM in assay [9].

Take `CC(=O)c1cc(Br)c(Cl)cc1NCC(=O)Nc1ccccc1C(=O)O`: the results for the IC50 (with Hepatitis C virus [2]; in the assay with Hepatitis C virus [1]; in assay [3]) were 30 µM, 22 nM and more than 117 µM, respectively.

`C[C@H](Oc1ccc(Cl)cc1)C(=O)Nc1ccccc1C(=O)O` yielded an IC50 with Hepatitis C virus [1] of 760 nM.

`O=C(COc1ccc(Br)cc1)Nc1ccccc1C(=O)O` showed a 50% inhibitory concentration (IC50) in the assay on Hepatitis C virus [1] of 3230 nM.

Take `CCC(=O)c1cc(Cl)ccc1NCC(=O)Nc1ccccc1C(=O)O`: the 50% inhibitory concentration (IC50) in the assay on Hepatitis C virus [1] is 3360 nM.

For the molecule `CC(=O)c1cc(C)c(C)cc1NCC(=O)Nc1ccccc1C(=O)O`, the IC50 is 32 µM in the assay with Hepatitis C virus [2], 210 nM with Hepatitis C virus [1] and more than 147 µM in assay [3].

On to `CCc1cc(NCC(=O)Nc2ccccc2C(=O)O)c(C(C)=O)cc1Cl`, for which the concentration for half-maximal inhibition (IC50) in the assay with Hepatitis C virus [2] came to 5 µM; with Hepatitis C virus [1] it was 32 nM; in [3] it was 44 µM.

As for `CC(=O)c1cc(C)c(Cl)cc1NCC(=O)Nc1ccccc1C(=O)O`, the results for the IC50 (in the assay on Hepatitis C virus [2]; in the assay on Hepatitis C virus [1]; in assay [3]) were 30 µM, 1050 nM and more than 139 µM, respectively.

Regarding `CC(=O)c1ccc(Cl)cc1OCC(=O)Nc1ccccc1C(=O)O`, the IC50 in the assay with Hepatitis C virus [2] is more than 11 µM; with Hepatitis C virus [1], 860 nM; in assay [3], more than 115 µM.

Take `CC(=O)c1cc(F)c(Br)cc1NCC(=O)Nc1ccccc1C(=O)O`: the IC50 with Hepatitis C virus [2] was 2 µM; in the assay with Hepatitis C virus [1] it was 10 nM; in assay [3] it was more than 122 µM; in assay [4] it was more than 122 µM; in [5] it was more than 122 µM; in assay [6], more than 122 µM. Further, the concentration for half-maximal inhibition (IC50) in [7] is more than 122 µM; in [8] it was more than 24 µM; in assay [9], more than 122 µM.

In turn, `CC(C)(Oc1ccc(Cl)cc1)C(=O)Nc1ccccc1C(=O)O` had an IC50 with Hepatitis C virus [1] of more than 30000 nM.

Regarding `CC(=O)c1cc(Cl)c(Cl)cc1NCC(=O)Nc1ccccc1C(=O)O`, the IC50 with Hepatitis C virus [2] amounted to 10 µM; with Hepatitis C virus [1], 30 nM; in assay [3], 123 µM.

Take `CC(=O)c1cc(F)c(Cl)cc1OCC(=O)Nc1ccccc1C(=O)O`: the figures for the IC50 (in the assay with Hepatitis C virus [2]; in the assay on Hepatitis C virus [1]; in assay [3]) were more than 11 µM, 230 nM and more than 115 µM, respectively.

On to `CC(=O)c1cc(Cl)c(C)cc1OCC(=O)Nc1ccccc1C(=O)O`, for which the half-maximal inhibitory concentration (IC50) in the assay on Hepatitis C virus [2] is more than 11 µM; with Hepatitis C virus [1], 140 nM; in assay [3] it was more than 115 µM.

As for `O=C(CNc1cccc(Br)c1)Nc1ccccc1C(=O)O`, the IC50 in the assay on Hepatitis C virus [1] amounted to 870 nM.

On to `O=C(COc1cc(Cl)c(Cl)cc1Cl)Nc1ccccc1C(=O)O`, for which the IC50 in the assay with Hepatitis C virus [2] was more than 11 µM; in the assay on Hepatitis C virus [1], 30 nM; in assay [3], more than 115 µM.

For the molecule `CN(CC(=O)Nc1ccccc1C(=O)O)c1ccc(Cl)c(Cl)c1`, the results for the concentration for half-maximal inhibition (IC50) (in the assay on Hepatitis C virus [2]; with Hepatitis C virus [1]; in assay [3]) were 14 µM, 170 nM and 47 µM, respectively.

For the molecule `O=C(CNc1ccc(F)c(Cl)c1)Nc1ccccc1C(=O)O`, the IC50 in the assay with Hepatitis C virus [2] worked out at 40 µM; in the assay with Hepatitis C virus [1] it was 210 nM; in assay [3] it was 155 µM.

For the molecule `COc1ccc(OCC(=O)Nc2ccccc2C(=O)O)cc1`, 35000 nM corresponded to half-maximal inhibition in the assay on Hepatitis C virus [1] (IC50).

Regarding `CC(=O)c1cc(C)ccc1OCC(=O)Nc1ccccc1C(=O)O`, the concentration for half-maximal inhibition (IC50) is more than 11 µM in the assay on Hepatitis C virus [2], 2800 nM in the assay with Hepatitis C virus [1] and more than 115 µM in assay [3].

Molecule `O=C(COc1cccc(Br)c1)Nc1ccccc1C(=O)O` returned an IC50 in the assay with Hepatitis C virus [1] of 1140 nM.

As to `CC(=O)c1cc(Cl)c(F)cc1NCC(=O)Nc1ccccc1C(=O)O`, the figures for the half-maximal inhibitory concentration (IC50) (in the assay on Hepatitis C virus [2]; with Hepatitis C virus [1]; in assay [3]) were 17 µM, 180 nM and more than 137 µM, respectively.

Consider `O=C(COc1ccccc1)Nc1ccccc1C(=O)O`, for which the half-maximal inhibitory concentration (IC50) with Hepatitis C virus [1] was more than 37000 nM.

As for `CC(=O)c1cc(Cl)c(C)cc1NCC(=O)Nc1ccccc1C(=O)O`, the IC50 with Hepatitis C virus [2] is 3.1 µM; in the assay on Hepatitis C virus [1], 80 nM; in [3] it was more than 139 µM.

For the molecule `COc1cc(Cl)ccc1OCC(=O)Nc1ccccc1C(=O)O`, the IC50 in the assay with Hepatitis C virus [2] is more than 11 µM; in the assay on Hepatitis C virus [1], 570 nM; in [3] it was more than 115 µM.

On to `O=C(COc1ccc(F)cc1)Nc1ccccc1C(=O)O`, for which the 50% inhibitory concentration (IC50) in the assay with Hepatitis C virus [1] is 5200 nM.

As to `CC(=O)c1cc(Cl)c(F)cc1OCC(=O)Nc1ccccc1C(=O)O`, the IC50 with Hepatitis C virus [2] was more than 11 µM; in the assay with Hepatitis C virus [1] it was 110 nM; in assay [3], more than 115 µM.

Consider `CC(=O)c1cc(F)ccc1OCC(=O)Nc1ccccc1C(=O)O`, for which the half-maximal inhibitory concentration (IC50) with Hepatitis C virus [2] was more than 11 µM; in the assay with Hepatitis C virus [1] it was 1500 nM; in assay [3], more than 115 µM.

As to `Cc1cc(Cl)ccc1OCC(=O)Nc1ccccc1C(=O)O`, the IC50 with Hepatitis C virus [2] was more than 11 µM; in the assay on Hepatitis C virus [1], 570 nM; in [3], more than 115 µM.

Turning to `O=C(CSc1ccc(Cl)cc1)Nc1ccccc1C(=O)O`, the IC50 in the assay with Hepatitis C virus [1] came to 4400 nM.

Turning to `CC(=O)c1cc(Cl)ccc1OCC(=O)Nc1ccccc1C(=O)O`, the results for the IC50 (in the assay with Hepatitis C virus [2]; in the assay with Hepatitis C virus [1]; in assay [3]) were more than 11 µM, 530 nM and more than 115 µM, respectively.

The molecule `C[C@@H](Oc1ccc(Cl)cc1)C(=O)Nc1ccccc1C(=O)O` yielded an IC50 with Hepatitis C virus [1] of 50000 nM.

On to `O=C(COc1ccc(Cl)cc1)Nc1ccc(C(=O)O)cc1`, for which the 50% inhibitory concentration (IC50) in the assay on Hepatitis C virus [1] is more than 28000 nM.

As to `CC(=O)c1cc(Cl)ccc1NCC(=O)Nc1ccccc1C(=O)O`, the IC50 in the assay with Hepatitis C virus [2] is 12 µM; in the assay on Hepatitis C virus [1] it was 230 nM; in assay [3], more than 144 µM.

Take `CC(=O)c1cc(Br)ccc1NCC(=O)Nc1ccccc1C(=O)O`: the IC50 with Hepatitis C virus [2] is 43 µM; in the assay with Hepatitis C virus [1], 110 nM; in [3] it was more than 128 µM.

The record behind these values is ChEMBL document CHEMBL1147133, “Identification of anthranilic acid derivatives as a novel class of allosteric inhibitors of hepatitis C NS5B polymerase” (J Med Chem, 2007).
